Measurements published in ChEMBL document CHEMBL1138395, “Adamantane sulfone and sulfonamide 11-beta-HSD1 Inhibitors” (Bioorg Med Chem Lett, 2007).
pIC50, pKi: −log10 of the molar value.

How the values were obtained:
[1] = target: T1, 11-beta-hydroxysteroid dehydrogenase type 2 (Mus musculus, UniProt P51661); assay: Inhibition of mouse HSD2 assessed as interconversion of cortisone to cortisol
T1 sequence (P51661 whole entry): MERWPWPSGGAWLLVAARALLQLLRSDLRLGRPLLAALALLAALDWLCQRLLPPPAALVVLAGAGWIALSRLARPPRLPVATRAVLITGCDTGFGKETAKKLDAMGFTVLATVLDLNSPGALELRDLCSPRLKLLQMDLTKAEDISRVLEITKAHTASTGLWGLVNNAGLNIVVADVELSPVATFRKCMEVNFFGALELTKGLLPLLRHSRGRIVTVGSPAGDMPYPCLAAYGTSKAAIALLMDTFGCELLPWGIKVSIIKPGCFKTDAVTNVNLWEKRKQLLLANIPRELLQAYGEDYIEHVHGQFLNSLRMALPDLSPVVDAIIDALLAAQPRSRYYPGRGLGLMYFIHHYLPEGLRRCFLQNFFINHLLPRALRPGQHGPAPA
Procedure, shortened: (§1)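 Enzyme inhibition measured as blocking the interconversion between cortisone and cortisol by mouse HSD1 (reported as Ki) or mouse HSD2 (reported as IC50); values are means of at least two experiments.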

[2] = target: 11-beta-hydroxysteroid dehydrogenase 1 (Mus musculus, UniProt P50172); assay: Inhibition of mouse HSD1 assessed as interconversion of cortisone to cortisol; procedure, shortened: as §1
[3] = Metabolic stability in mouse liver microsomes assessed as compound remaining after 30 mins; type: ADME, Microsome; details: read-out: Stability
Procedure, shortened: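 Test compound incubated with mouse liver microsomes for 30 min; percent of parent compound remaining afterward reported.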

[4] = target: T2, 11-beta-hydroxysteroid dehydrogenase 1 (Homo sapiens, UniProt P28845); assay: Inhibition of human HSD1 assessed as interconversion of cortisone to cortisol
[5] = target: T2, 11-beta-hydroxysteroid dehydrogenase 1; assay: Inhibition of human HSD1 expressed in HEK cells; type: cell-based, HEK293
[6] = target: T3, 11-beta-hydroxysteroid dehydrogenase type 2 (Homo sapiens, UniProt P80365); assay: Inhibition of human HSD2 assessed as interconversion of cortisone to cortisol
T3 sequence (P80365 whole entry): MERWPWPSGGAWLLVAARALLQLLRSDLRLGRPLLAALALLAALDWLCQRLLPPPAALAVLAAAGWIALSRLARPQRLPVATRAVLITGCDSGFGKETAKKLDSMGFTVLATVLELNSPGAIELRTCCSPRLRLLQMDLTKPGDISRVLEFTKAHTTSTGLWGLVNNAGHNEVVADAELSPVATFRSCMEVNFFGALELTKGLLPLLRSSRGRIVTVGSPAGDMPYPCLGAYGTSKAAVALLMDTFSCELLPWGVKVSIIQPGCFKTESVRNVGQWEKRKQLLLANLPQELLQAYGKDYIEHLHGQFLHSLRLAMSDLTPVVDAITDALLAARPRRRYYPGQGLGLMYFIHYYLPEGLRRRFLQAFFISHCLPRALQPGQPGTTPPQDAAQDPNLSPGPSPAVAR

[7] = system: Mus musculus; assay: Ex vivo inhibition of brain 11-beta-HSD1 in DIO mouse at 30 mg/kg, po after 16 hrs; type: functional
Procedure, shortened: (§2)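 DIO mice dosed orally at 30 mpk; animals killed 1, 7 and 16 h after the dose and liver, fat and brain taken. Ex vivo 11-β-HSD1 activity (cortisol levels) in tissue was measured and percent inhibition expressed relative to vehicle-dosed animals; means from two animals per point.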

[8] = system: Mus musculus; assay: Ex vivo inhibition of fat 11-beta-HSD1 in DIO mouse at 30 mg/kg, po after 16 hrs; type: functional; procedure, shortened: as §2
[9] = system: Mus musculus; assay: Ex vivo inhibition of brain 11-beta-HSD1 in DIO mouse at 30 mg/kg, po after 1 hr; type: functional; procedure, shortened: as §2
[10] = system: Mus musculus; assay: Ex vivo inhibition of liver 11-beta-HSD1 in DIO mouse at 30 mg/kg, po after 16 hrs; type: functional; procedure, shortened: as §2
[11] = Plasma clearance in mouse at 10 mg/kg, iv; type: ADME, organism-based; set-up: dose 10 mg/kg, route intravenous
[12] = system: Mus musculus; assay: Ex vivo inhibition of liver 11-beta-HSD1 in DIO mouse at 30 mg/kg, po after 7 hrs; type: functional; procedure, shortened: as §2
[13] = system: Mus musculus; assay: Ex vivo inhibition of fat 11-beta-HSD1 in DIO mouse at 30 mg/kg, po after 1 hr; type: functional; procedure, shortened: as §2
[14] = Volume of distribution at steady state in mouse at 10 mg/kg; type: ADME, organism-based; set-up: dose 10 mg/kg; details: in vivo, read-out: Vdss
[15] = system: Mus musculus; assay: Ex vivo inhibition of liver 11-beta-HSD1 in DIO mouse at 30 mg/kg, po after 1 hr; type: functional; procedure, shortened: as §2
[16] = Oral bioavailability in mouse at 10 mg/kg; type: ADME, organism-based; details: in vivo
[17] = AUC in mouse at 10 mg/kg, po; type: ADME, organism-based; set-up: dose 10 mg/kg, route oral; details: plasma
[18] = system: Mus musculus; assay: Ex vivo inhibition of brain 11-beta-HSD1 in DIO mouse at 30 mg/kg, po after 7 hrs; type: functional; procedure, shortened: as §2
[19] = Half life in mouse at 10 mg/kg, iv; type: ADME, organism-based; set-up: dose 10 mg/kg, route intravenous; details: in vivo
[20] = system: Mus musculus; assay: Ex vivo inhibition of fat 11-beta-HSD1 in DIO mouse at 30 mg/kg, po after 7 hrs; type: functional; procedure, shortened: as §2
[21] = Volume of distribution at terminal phase in mouse at 10 mg/kg; type: ADME, organism-based; set-up: dose 10 mg/kg; details: in vivo, read-out: Vbeta
[22] = Oral bioavailability in mouse at 5 mg/kg, iv and 10 mg/kg, po; type: ADME, organism-based; details: in vivo
[23] = Volume of distribution at steady state in mouse at 5 mg/kg, iv and 10 mg/kg, po; type: ADME, organism-based; details: in vivo, read-out: Vdss
[24] = Volume of distribution at terminal phase in mouse at 5 mg/kg, iv and 10 mg/kg, po; type: ADME, organism-based; details: in vivo, read-out: Vbeta
[25] = AUC in mouse at 5 mg/kg, iv and 10 mg/kg, po; type: ADME, organism-based; details: plasma
[26] = Half life in mouse at 5 mg/kg, iv and 10 mg/kg, po; type: ADME, organism-based; details: in vivo
[27] = Plasma clearance in mouse at 5 mg/kg, iv and 10 mg/kg, po; type: ADME, organism-based

Chain of 11-beta-hydroxysteroid dehydrogenase 1 (Mus musculus, UniProt P50172) (P50172 whole entry): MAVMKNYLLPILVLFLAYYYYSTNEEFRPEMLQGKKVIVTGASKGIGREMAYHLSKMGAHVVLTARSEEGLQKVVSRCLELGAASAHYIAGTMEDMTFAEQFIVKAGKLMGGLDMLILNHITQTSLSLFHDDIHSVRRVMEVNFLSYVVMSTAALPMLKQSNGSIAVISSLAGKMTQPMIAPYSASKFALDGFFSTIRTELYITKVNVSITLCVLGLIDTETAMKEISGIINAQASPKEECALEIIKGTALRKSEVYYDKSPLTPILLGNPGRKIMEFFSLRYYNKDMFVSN
T2 sequence (P28845 whole entry): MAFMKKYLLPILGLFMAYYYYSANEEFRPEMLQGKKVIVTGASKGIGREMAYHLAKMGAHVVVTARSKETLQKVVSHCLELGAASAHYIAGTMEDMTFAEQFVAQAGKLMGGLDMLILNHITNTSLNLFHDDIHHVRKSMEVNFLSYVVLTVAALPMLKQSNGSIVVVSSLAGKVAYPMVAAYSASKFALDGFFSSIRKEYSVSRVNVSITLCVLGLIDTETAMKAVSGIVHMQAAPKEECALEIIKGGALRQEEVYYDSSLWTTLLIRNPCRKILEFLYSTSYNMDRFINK

Row | pIC50 [1] | pKi [2] | remaining at 0.5 h [3] [%] | pKi [4] | pIC50 [5] | pIC50 [6] | SMILES | other results
1 | 4.00 | 7.68 | < 1 | – | – | – | CN(C)S(=O)(=O)[C@]12CC3CC(C1)[C@@H](NC(=O)C(C)(C)Oc1ccc(Cl)cc1)C(C3)C2 | –
2 | – | 6.96 | – | 6.77 | – | – | CC(=O)NS(=O)(=O)[C@]12CC3CC(C1)[C@@H](NC(=O)C(C)(C)Oc1ccc(Cl)cc1)C(C3)C2 | –
3 | < 4.00 | 6.68 | – | 8.10 | 6.38 | < 4.00 | CC(C)(C(=O)N[C@H]1C2CC3CC1C[C@](S(N)(=O)=O)(C3)C2)c1ccccc1 | –
4 | < 4.00 | 8.70 | 55 | 8.52 | 6.72 | 5.05 | CC(C)(Oc1c(Cl)cc(F)cc1Cl)C(=O)N[C@H]1C2CC3CC1C[C@](S(N)(=O)=O)(C3)C2 | –
5 | < 4.00 | – | < 1 | – | – | – | CNS(=O)(=O)[C@]12CC3CC(C1)[C@@H](NC(=O)C(C)(C)Oc1ccc(Cl)cc1)C(C3)C2 | –
6 | < 4.00 | – | 96 | – | – | – | CC(C)(Oc1ccc(Cl)cc1)C(=O)N[C@H]1C2CC3CC1C[C@](S(N)(=O)=O)(C3)C2 | bioavailability [22]: 150%; Vd [23]: 2.1 L/kg; Vd [24]: 2.1 L/kg; AUC [25]: 18300 ng·h/mL; half-life [26]: 108 min; clearance [27]: 13.3 mL/min/kg

Second part, the compound before the results:

Row | SMILES | pIC50 [1] | pKi [2] | remaining at 0.5 h [3] [%] | pKi [4] | pIC50 [5] | pIC50 [6] | other results
7 | CC(C)(Oc1ccccc1OC(F)(F)F)C(=O)N[C@H]1C2CC3CC1C[C@](S(N)(=O)=O)(C3)C2 | < 4.00 | 8.52 | 38 | – | – | – | –
8 | CC(C)(Oc1ccc(F)cc1Cl)C(=O)N[C@H]1C2CC3CC1C[C@](S(N)(=O)=O)(C3)C2 | < 4.00 | 8.52 | 61 | 8.22 | 6.90 | < 4.00 | inhibition in vivo at 30 mg/kg [7]: 73%; inhibition in vivo at 30 mg/kg [8]: 93%; inhibition in vivo at 30 mg/kg [9]: 29%; inhibition in vivo at 30 mg/kg [10]: 82%; clearance [11]: 15 mL/min/kg; inhibition in vivo at 30 mg/kg [12]: 78%; inhibition in vivo at 30 mg/kg [13]: 62%; Vd [14]: 2.6 L/kg; inhibition in vivo at 30 mg/kg [15]: 70%; bioavailability [16]: 61%; AUC [17]: 7000 ng·h/mL; inhibition in vivo at 30 mg/kg [18]: 48%; half-life [19]: 168 min; inhibition in vivo at 30 mg/kg [20]: 88%; Vd [21]: 3.5 L/kg
9 | CC(C)(Oc1ccccc1C(F)(F)F)C(=O)N[C@H]1C2CC3CC1C[C@](S(C)(=O)=O)(C3)C2 | < 4.00 | 8.52 | – | 8.15 | 6.92 | < 4.00 | –
10 | CC(C)(Oc1ccccc1Cl)C(=O)N[C@H]1C2CC3CC1C[C@](S(C)(=O)=O)(C3)C2 | < 4.00 | 8.70 | – | 8.30 | 6.92 | 5.27 | –
11 | CC(C)(Oc1cccc(Cl)c1)C(=O)N[C@H]1C2CC3CC1C[C@](S(N)(=O)=O)(C3)C2 | < 4.00 | 8.22 | – | 8.40 | 6.49 | 5.20 | –
